Results reported in ChEMBL document CHEMBL1123290, “Synthesis, antimalarial activity, and quantitative structure-activity relationships of tebuquine and a series of related 5-[(7-chloro-4-quinolinyl)amino]-3-[(alkylamino)methyl] [1,1'-biphenyl]-2-ols and N omega-oxides” (1986).

Assays:
Format in all cases: functional
[1] = system: Mus musculus; test: Antimalarial activity, administered as a single subcutaneous dose of 80 mg/kg, 72 hrs post infection measured as number of mice (Mus musculus) surviving at 60 days post infection
Summary of the method: (§1)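 Mice were infected with a normal drug-sensitive Plasmodium berghei strain. At 72 h postinfection each received one subcutaneous dose of compound dissolved or suspended in peanut oil, in five-mouse groups per dose. The read-out was the number of mice alive at 60 days postinfection, which were scored as cured.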

[2] = system: Plasmodium berghei; test: Change in mean survival time for control (average 6.2 days) versus treated mice (Mus musculus) 72 hrs after 10 mg/kg subcutaneous dose
[3] = system: Plasmodium berghei; test: Antimalarial activity as 60-day survivors in infected mice (Mus musculus) after single 320mg/kg subcutaneous dose 72 hr post infection; summary of the method: as §1
[4] = system: Plasmodium berghei; test: Change in mean survival time for control (average 6.2 days) versus treated mice (Mus musculus) 72 hrs after 20 mg/kg subcutaneous dose
[5] = system: Mus musculus; test: Antimalarial activity, administered as a single subcutaneous dose of 640 mg/kg, 72 hrs post infection measured as number of mice (Mus musculus) surviving at 60 days post infection; summary of the method: as §1
[6] = system: Plasmodium berghei; test: Antimalarial activity as 60-day survivors in Plasmodium berghei infected mice (Mus musculus) after single 160mg/kg subcutaneous dose 72 hr post infection; summary of the method: as §1
[7] = system: Plasmodium berghei; test: Difference in mean survival time in mice (Mus musculus) (control = 6.2 days) after single 40mg/kg subcutaneous dose 72hr post infection
[8] = system: Plasmodium berghei; test: Change in mean survival time for control (average 6.2 days) versus treated mice (Mus musculus) 72 hrs after 160 mg/kg subcutaneous dose
[9] = system: Plasmodium berghei; test: Change in mean survival time for control (average 6.2 days) versus treated mice (Mus musculus) 72 hrs after […] subcutaneous dose
[10] = system: Plasmodium berghei; test: Change in mean survival time for control (average 6.2 days) versus treated mice (Mus musculus) 72 hrs after 5 mg/kg subcutaneous dose
[11] = system: Plasmodium berghei; test: Change in mean survival time for control (average 6.2 days) versus treated mice (Mus musculus) 72 hrs after […] subcutaneous dose
[12] = system: Plasmodium berghei; test: Change in mean survival time for control (average of 6.2 days) versus treated mice (Mus musculus) 72 hrs after 80 mg/kg subcutaneous dose
[13] = system: Plasmodium berghei; test: Antimalarial activity in primary screen
[14] = system: Mus musculus; test: Antimalarial activity, administered as a single subcutaneous dose of 40 mg/kg, 72 hrs post infection measured as number of mice (Mus musculus) surviving at 60 days post infection; summary of the method: as §1
[15] = system: Plasmodium berghei; test: Change in mean survival time for control (average 6.2 days) versus treated mice (Mus musculus) 72 hrs after 640 mg/kg subcutaneous dose
[16] = system: Plasmodium berghei; test: Change in mean survival time for control (average 6.2 days) versus treated mice (Mus musculus) 72 hrs after 320 mg/kg subcutaneous dose

SMILES | No. of mice cured [1] | Delta MST [2] [days] | No. of mice cured [3] | Delta MST [4] [days] | No. of mice cured [5] | No. of mice cured [6] | Delta MST [7] [days] | Delta MST [8] [days] | Delta MST [9] [days] | Delta MST [10] [days] | Delta MST [11] [days] | Delta MST [12] [days] | ED30 [13] [mg/kg] | No. of mice cured [14] | Delta MST [15] [days] | Delta MST [16] [days]
CCN(CC)Cc1cc(Nc2ccnc3cc(Cl)ccc23)ccc1O.Cl | 2 | 5.7 | 5 | 8.3 | 5 | 5 | 11.9 | – | – | – | – | – | – | – | – | –
CCN(CC)Cc1cc(Nc2ccnc3cc(Cl)ccc23)cc(-c2ccccc2F)c1O | – | 12.8 | 5 | 16.4 | 5 | 2 | 18.4 | 33.1 | 0 | 4.4 | 0.4 | 26.2 | 26.8 | 1 | – | –
CCN(CC)Cc1cc(Nc2ccnc3cc(Cl)ccc23)cc(-c2ccc(Cl)c(Cl)c2)c1O | 4 | 0.9 | 5 | 15.7 | 3 | 4 | 23.7 | 21.4 | -0.1 | 0.1 | -0.3 | 33.4 | 22.7 | 3 | 10.9 | –
CCN(CC)Cc1cc(Nc2ccnc3cc(Cl)ccc23)cc(-c2ccc(F)cc2)c1O | – | – | – | – | – | – | 13.4 | 12.8 | – | – | – | – | 8.8 | 2 | 14.8 | –
CCN(CC)Cc1cc(Nc2ccnc3cc(Cl)ccc23)cc(-c2ccccc2OC)c1O | 2 | 2.6 | 2 | 6.2 | 5 | 2 | 9.4 | 18.9 | -0.2 | 0.4 | 0.2 | 14.9 | 74 | – | – | 37.9
CC(C)(C)NCc1cc(C(C)(C)C)cc(-c2ccc(Cl)cc2)c1O | – | – | 5 | 5.1 | 5 | 5 | 12.9 | – | – | – | – | 15.7 | – | – | – | –
CCN(CC)Cc1cc(Nc2ccnc3cc(Cl)ccc23)cc(-c2ccc(OC)cc2)c1O | 1 | 2.9 | 3 | 4.3 | 5 | 2 | 7.3 | 16.1 | 0.5 | 1.3 | 0.1 | 12.4 | 112 | – | – | 28.9
Oc1c(CNC23CC4CC(CC(C4)C2)C3)cc(Nc2ccnc3cc(Cl)ccc23)cc1-c1ccc(Cl)cc1 | 4 | 0.1 | 5 | 7.5 | 2 | 4 | 18.5 | 39 | -0.5 | -0.3 | -0.3 | 23 | – | – | 19 | –
CCN(CC)Cc1cc(Nc2cc[n+]([O-])c3cc(Cl)ccc23)ccc1O | – | – | 5 | – | 3 | 3 | – | – | – | – | – | – | – | – | – | –
CCN(CC)Cc1cc(Nc2ccnc3cc(Cl)ccc23)cc(CN(CC)CC)c1O [CYLCLOQUINE] | 2 | 11.5 | 5 | 15.1 | 5 | 4 | 19.1 | – | – | – | – | – | – | – | – | –
